Experiments:
[1] = molecular target: adenosine A2A (hADORA2A) receptor (Homo sapiens, UniProt P29274); assay: cAMP ELISA in NECA/ADA-stimulated hADORA2A-HEK293 cells; format: cell-based
[2] = Photostability of solution, HPLC purity after 1 h of light exposure; format: physicochemical; details: 1 h light exposure
Procedure, shortened: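 Test compound dissolved in acetonitrile–potassium dihydrogen phosphate solution. A reference solution was kept in the dark, and a second sample was exposed to light for 1 h. Purity of each was determined by HPLC with DAD detection.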

adenosine A2A (hADORA2A) receptor, sequence (P29274 whole entry): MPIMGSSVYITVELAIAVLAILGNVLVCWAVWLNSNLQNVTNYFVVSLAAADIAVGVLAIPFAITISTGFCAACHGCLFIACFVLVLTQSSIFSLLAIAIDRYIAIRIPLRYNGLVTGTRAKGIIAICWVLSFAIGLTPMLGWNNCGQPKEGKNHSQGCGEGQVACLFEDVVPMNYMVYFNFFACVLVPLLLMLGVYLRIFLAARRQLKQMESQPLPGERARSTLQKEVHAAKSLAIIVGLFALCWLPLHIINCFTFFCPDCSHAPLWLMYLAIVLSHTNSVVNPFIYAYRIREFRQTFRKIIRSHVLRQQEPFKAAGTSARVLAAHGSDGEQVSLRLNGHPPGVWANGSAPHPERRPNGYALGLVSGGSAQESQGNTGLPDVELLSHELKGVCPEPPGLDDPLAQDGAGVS

IC50 [1] [µM] | isomerization after 1 h of light exposure [2] | SMILES
> 421 |  | Nc1ncnc2[nH]c(/C=C/c3ccccc3)nc12 [II-1-1, (E) -8-styryl-9H-purine-6-amine]
 | about 1/3 | CCn1c(=O)c2c(nc(/C=C/c3ccc(OC)c(OC)c3)n2C)n(CC)c1=O [Istradefylline, istradefylline]
